Series [1] in a line: Retention time of the compound by HPLC method. Type of series: physicochemical.
A further series has as its system Firmicutes. Kind of series: Antimicrobial activity against Firmicutes K940. Type of series: functional. The conditions noted are these: Bacillota. The essentials: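 Growth-inhibition assay against the inducing Actinobacteria (E906) and Firmicutes (K940) coculture isolates. Dose-response testing gave the MIC values. Bacteria were grown overnight in tryptic soy broth with shaking and read by OD at 625 nm. Wells were adjusted to about 5 × 10^5 CFU per 100 μL, compound was added to a 100 μL final volume, and plates were incubated overnight.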

Series [2] deals with Burkholderia vietnamiensis. The series is described as follows: Antimicrobial activity against Burkholderia vietnamiensis ATCC BAA-248 assessed as inhibition of microbial growth at 50 ug/ml. Type of series: functional. A digest of the protocol:
(§1)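 Single-dose growth-inhibition test at 50 μg/mL. Stock culture (50 μL) went into 10 mL tryptic soy broth and was shaken overnight at 37 °C; X. axonopodis was grown at 30 °C instead. OD was read at 625 nm and cells were adjusted to about 5 × 10^5 CFU per 100 μL well. Compound was added to a 100 μL final volume and plates were incubated overnight.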

Another series relates to Brucella neotomae. Kind of series: Antimicrobial activity against Brucella neotomae ATCC 23459 assessed as inhibition of microbial growth at 50 ug/ml. Type of series: functional. A digest of the protocol:
as §1

The subject of another series is Yersinia pestis. The series is described as follows: Antimicrobial activity against Yersinia pestis A1122 assessed as inhibition of microbial growth at 50 ug/ml. Type of series: functional, organism-based.
For a further series, the system named is Xanthomonas axonopodis. The series is described as follows: Antimicrobial activity against Xanthomonas axonopodis ATCC 8718 assessed as inhibition of microbial growth at 50 ug/ml. Type of series: functional, organism-based. The essentials:
as §1

Another series has as its system Pseudomonas aeruginosa. The series is described as follows: Antimicrobial activity against Pseudomonas aeruginosa ATCC 27853 assessed as inhibition of microbial growth at 50 ug/ml. Type of series: functional, organism-based. The essentials:
as §1

The next series concerns Enterococcus faecalis. Kind of series: Antimicrobial activity against Enterococcus faecalis ATCC 29212 assessed as inhibition of microbial growth at 50 ug/ml. It is filed as functional, organism-based.
The subject of another series is Escherichia coli. The series is described as follows: Antimicrobial activity against Escherichia coli ATCC 25922 assessed as inhibition of microbial growth at 50 ug/ml. It is filed as functional, organism-based. A digest of the protocol: as §1
Series [3] relates to Mycobacterium tuberculosis. Kind of series: Antimicrobial activity against Mycobacterium tuberculosis H37Rv assessed as inhibition of microbial growth at 50 ug/ml. It is filed as functional, organism-based.

We go through one compound from ChEMBL document CHEMBL3576808, “Phylum-specific regulation of resistomycin production in a Streptomyces sp. via microbial coculture” (J Nat Prod, 2015).

Broadly, the MIC is the smallest concentration in the dilution series that meets the test's criterion for growth inhibition. High values mean a less susceptible organism, low ones a more susceptible organism.

≈ marks a conversion by molar mass, not a printed value. Calls of active or inactive are those of the source.

Turning to `Cc1cc(O)c2c3c4c(cc(O)c13)C(C)(C)C(=O)c1c(O)cc(O)c(c1-4)C2=O` [HELIOMYCIN], the Retention_time in series [1] worked out at 17.9 min. The compound also yielded an MIC against Firmicutes of 0.25 µg/mL (≈ 0.664 µM). Besides, the inhibition result (in series [2]; in the series with Brucella neotomae; in the series with Yersinia pestis; in the series on Xanthomonas axonopodis; in the series with Pseudomonas aeruginosa; in the series with Enterococcus faecalis) was “inactive” throughout. The inhibition entry (in the series with Escherichia coli; in series [3]) was “inactive” each time.
